Test results from PMC9298258 (Clinical Pharmacology and Therapeutics, 2021).

Experiments:
BTK = BTK (Homo sapiens, UniProt Q06187); assay: BTK occupancy test in peripheral blood mononuclear cells; type: in vivo
Method in brief: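 PBMC BTK occupancy measured by duplexed homogeneous TR-FRET, reading free and total BTK in the same well. LLOQ was 12 ng/mL; baselines below it were excluded. Study #1 used days 8 and 17, with day-8 predose as baseline. Study #2 sampled at baseline, days 1–7 and up to 120 h post-last-dose, or at PK timepoints. Covalent binding model with BTK-synthesis feedback (ksyn); NONMEM FOCE-I; bootstrap.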

[1] = Plasma PK of tirabrutinib in two phase I studies; type: in vivo; settings: human, oral
[2] = cited from earlier work
Population PK model = type: in vivo, human
Method in brief: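 Plasma drug was measured by validated LC-MS/MS with an isotopically labeled internal standard (LLOQ 1.0 ng/mL). Pooled data came from healthy and RA subjects in two phase I studies. The model was two-compartment with first-order absorption, lag time and relative bioavailability, with IIV on CL/F, Vc/F and ka. Fitting used NONMEM FOCE-I. Covariates were screened on CL/F, Vc/F and ka, and bootstrap gave CIs.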

[3] = system: murine collagen–induced arthritis model; settings: cited from earlier work
subjects with RA = assay: Exploratory efficacy in study #2, part B; type: in vivo, human; settings: 20 mg q.d.
Method in brief: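 RA subjects in phase I part B were assessed at day 1 predose, week 2 and week 4. End points were plasma hsCRP and tender joint count 68 within the ACR core set. Each end point was regressed linearly against model-predicted time above 90% BTK occupancy over a 24-hour dosing interval.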

patients with RA = settings: cited from earlier work
[4] = bootstrap (N = 1000) final model median estimate
[5] = final PopPK model estimate (RSE%)

Chain of BTK (Q06187 whole entry): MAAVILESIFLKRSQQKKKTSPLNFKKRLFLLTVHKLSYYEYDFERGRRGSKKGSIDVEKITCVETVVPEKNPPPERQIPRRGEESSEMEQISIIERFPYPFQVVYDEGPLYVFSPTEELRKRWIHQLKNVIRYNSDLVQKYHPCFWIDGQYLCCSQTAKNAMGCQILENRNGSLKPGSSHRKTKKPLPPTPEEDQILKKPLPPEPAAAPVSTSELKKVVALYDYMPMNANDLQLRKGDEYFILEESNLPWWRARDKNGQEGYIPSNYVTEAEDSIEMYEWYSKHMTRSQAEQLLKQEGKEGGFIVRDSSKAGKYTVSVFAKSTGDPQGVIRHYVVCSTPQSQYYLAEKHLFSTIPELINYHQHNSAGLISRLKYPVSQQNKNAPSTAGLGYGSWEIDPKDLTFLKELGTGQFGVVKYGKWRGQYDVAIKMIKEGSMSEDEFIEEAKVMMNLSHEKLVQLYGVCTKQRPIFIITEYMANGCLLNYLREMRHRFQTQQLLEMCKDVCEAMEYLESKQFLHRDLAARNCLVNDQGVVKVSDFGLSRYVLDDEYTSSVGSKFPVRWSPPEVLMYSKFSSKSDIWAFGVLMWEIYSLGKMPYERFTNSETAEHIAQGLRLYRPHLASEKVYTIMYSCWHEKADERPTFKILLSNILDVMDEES

## CC#CC(=O)N1CC[C@@H](n2c(=O)n(-c3ccc(Oc4ccccc4)cc3)c3c(N)ncnc32)C1 [tirabrutinib, Tirabrutinib]
BTK; [4]
  Feedback rate constant on protein synthesis from BTK inhibition, ksyn: -0.0290 h⁻¹
BTK; final PK/PD model estimate (RSE%)
  Feedback rate constant on protein synthesis from BTK inhibition, ksyn: −0.0301 (59) h^−1
BTK; model and observed fBTK
  BTK suppression after multiple dosing: maintained through a 24‐hour dosing interval
[1]
  half-life: 6.2 to 7.3 h
[2]; 20-to-320 mg dose range
  dose proportionality of pharmacokinetics: dose‐proportional
[2]; patients with B-cell malignancies, 20 to 480 mg q.d.
  tolerability: generally well‐tolerated
[2]; phase I dose escalation study
  absorption following oral administration: rapidly absorbed
Population PK model; [4]
  Absorption lag time: 0.465 h
  Absorption rate constant, ka: 0.811 h⁻¹
  Apparent oral clearance, CL/F: 62.5 L/h
  Apparent oral volume, Vc/F: 357 L
  IIV of CL/F: 27.1%
  IIV of Vc/F: 53.7%
  IIV of ka: 89.6%
  Influence of age on ka: –1.74
Population PK model; [5]
  Absorption lag time: 0.465 (1) h
  Absorption rate constant, ka: 0.800 (14) h^−1
  Apparent oral clearance, CL/F: 62.6 (4) L/h
  Apparent oral volume, Vc/F: 357 (7) L
  IIV of ka: 93.4 (13) %
Population PK model; final PopPK model estimate (RSE%), covariate exponent
  Influence of age on ka: –1.74 (26)
[3]
  arthritis severity and bone damage: dose‐dependent inhibition
Subjects with RA; week 4 visit
  change in TJC68: small numerical decrease
  change in hsCRP levels: small numerical decrease
Subjects with RA; exploratory efficacy analysis
  effects on disease-related outcomes: modest effects

## C[C@H]1CN(C2COC2)CCN1c1ccc(Nc2cc(-c3ccnc(N4CCn5c(cc6c5CC(C)(C)C6)C4=O)c3CO)cn(C)c2=O)nc1 [fenebrutinib]
Patients with RA
  efficacy in moderate-to-severe RA: comparable with adalimumab
Patients with RA; subjects with RA
  BTK inhibition achieved by the efficacious doses: 90%

## C=CC(=O)Nc1cccc(Nc2nc(Nc3ccc(OCCOC)cc3)ncc2F)c1 [spebrutinib]
Patients with RA
  disease markers in patients with active RA: reduce disease markers
